# Results as given in ChEMBL document CHEMBL4699493, “Development of Bis-cyclic Imidazolidine-4-one Derivatives as Potent Antibacterial Agents” (J Med Chem, 2020).
# Activity calls are given as the source filed them. The rule behind the calls is not given here.
# Tests used:
# [1] = test system: Staphylococcus epidermidis; assay: Antibacterial activity against methicillin-resistant Staphylococcus epidermidis RP62A; type: functional
# Method in brief: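 Broth microdilution in TSB. Strains were grown 16 h, subcultured 6 h to log phase, then diluted to 10^6 CFU/mL by OD600. Compound came from a 5 mg/mL DMSO stock diluted in TSB and serially diluted, top final concentration 25 μg/mL. MIC was the lowest concentration giving complete growth inhibition. Done ≥3 times in duplicate.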
# Klebsiella pneumoniae = assay: Antibacterial activity against Klebsiella pneumoniae ATCC 13383; type: functional
# Method in brief: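 Broth microdilution in TSB. Stocks at 5 mg/mL in DMSO diluted with TSB to 100 μg/mL, then serially diluted; highest test concentration 25 μg/mL. Bacteria grown 16 h, subcultured 6 h to log phase, adjusted to 10^6 CFU/mL by OD600. MIC = lowest concentration giving complete growth inhibition. At least three repeats, each in duplicate.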
# [2] = Hemolytic activity against mouse RBC measured after 1 hr by microplate reader analysis; type: ADME, cell-based, Erythrocyte; conditions: mouse red blood cells (erythrocytes)
# Method in brief: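 Mouse red blood cells collected by centrifugation (500–700g, 10 min), washed three times in PBS, and diluted 20-fold in PBS. Mixed with 2-fold serial dilutions of compound (starting at 1 mg/mL in PBS) and incubated 1 h at 37 °C. After centrifugation, supernatant absorbance read at 540 nm. % hemolysis calculated relative to PBS (0%) and 2% Triton (100%). At least three repeats in duplicate.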
# HeLa = assay: Cytotoxicity against human HeLa cells after 24 hrs by MTT assay; type: cell-based
# Method in brief: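 HeLa cells seeded at 5 × 10^3 cells/well, attached 24 h at 37 °C, 5% CO2, then exposed to a range of compound concentrations in growth medium for 24 h. Viability read with CCK-8 reagent, absorbance at 490 nm after 1 h. Triplicate wells, three repeats.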
# Staphylococcus aureus [3] = assay: Antibacterial activity against methicillin-resistant Staphylococcus aureus ATCC 33591 in presence of monovalent Na+ and K+; type: functional
# Method in brief: (§1)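 MIC set up as in the standard broth microdilution (log-phase inoculum at 10^6 CFU/mL, complete growth inhibition end point). The medium was TSB dissolved in 1× PBS (7.5 g per 250 mL) and autoclaved, supplying Na+ and K+.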
# [4] = test system: Staphylococcus epidermidis; assay: Antibacterial activity against methicillin-resistant Staphylococcus epidermidis RP62A in presence of monovalent Na+ and K+; type: functional; method in brief: as §1
# Staphylococcus aureus [5] = assay: Antibacterial activity against methicillin-resistant Staphylococcus aureus ATCC 33591 in presence of divalent Ca2+; type: functional
# Method in brief: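 MIC set up as in the standard TSB broth microdilution (log-phase inoculum at 10^6 CFU/mL, complete growth inhibition end point). The medium was TSB prepared in DI water with CaCl2 added to 2 mM.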
# Escherichia coli [6] = assay: Bactericidal activity against Escherichia coli ATCC 25922 at 24 to 48 microg/ml measured after 30 mins by time kill assay; type: functional, organism-based; conditions: dose microg/ml 24-48, time 30.0 min
# Method in brief: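 Mid-log bacteria at 10^6 CFU/mL incubated with compound (12, 24, 48 μg/mL) at 37 °C for 10, 30, 60, 120 min; untreated control. Mixtures diluted 10^4-fold, plated on TSB agar, incubated 20 h at 37 °C, colonies counted and plotted against time. Three repeats.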
# Cell membrane = assay: Induction of inner membrane permeabilization in Escherichia coli ATCC 25922 at 2 times MIC measured for 12 mins by propidium iodide staining based fluorescence microscopic analysis; type: functional, subcellular
# Method in brief: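 Mid-log bacteria pelleted at 1000g, washed three times in 5 mM HEPES/5 mM glucose, and resuspended to 10^6 CFU/mL. PI added (50 μL of a 10 μM solution to 150 μL of cells). Fluorescence (ex 535 nm, em 617 nm) read every 2 min for about 8 min, then compound added and reading continued for 12 min. Water added as the no-drug control. Three repeats.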
# Staphylococcus aureus [7] = assay: Antibacterial activity against methicillin-resistant Staphylococcus aureus ATCC 33591 measured for 13 passages; type: functional, organism-based
# Method in brief: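 Serial-passage resistance test. A first MIC was run by TSB broth microdilution. Bacteria from the well after the last clear well were resuspended to about 10^6 CFU/mL for the next MIC. This was repeated for 13 passages.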
# Escherichia coli [8] = assay: Antibiofilm activity against Escherichia coli ATCC 25922 assessed as reduction in biofilm formation at 3 ug/ml measured after 2 days by crystal violet staining based assay; type: functional; conditions: ATCC 25922, 48 h, time 2 day
# Method in brief: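 Mid-log E. coli (overnight culture, then 6 h subculture at 37 °C) set up with compound in TSB as in the MIC assay and incubated 2 days. Wells washed with DI water, stained with 0.1% crystal violet for 15 min, washed, dried, and dye solubilized in 30% acetic acid for 15 min. OD595 normalized to untreated control. Ciprofloxacin as comparator. Triplicate, mean ± STDEV.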
structure (smiles),measurement,setting,value
CCCCCCCCCC(=O)N[C@@H](CCCCN)CN1CC(=O)N(c2ccc(N3CN(C[C@H](CCCCN)NC(=O)CCCCCCCCC)CC3=O)cc2)C1,MIC,[1],5 mg/L
same,MIC,Klebsiella pneumoniae,5 mg/L
same,HC50 at 1 h,[2],> 250 µg/mL
same,IC50,HeLa,74.8 mg/L
same,MIC,Staphylococcus aureus [3],4 mg/L
same,MIC,[4],7 mg/L
same,MIC,Staphylococcus aureus [5],2 mg/L
same,Activity,Escherichia coli [6],Active
same,Activity,Cell membrane,Active
same,Activity,Staphylococcus aureus [7],Active
same,inhibition at 3 µg/mL,Escherichia coli [8],> 50%
